In ChEMBL document CHEMBL1143390 (Bioorg Med Chem, 2009):

What was measured:
CCRF-CEM = assay: Cytotoxicity against human CEM cells after 3 days by MTT assay; format: cell-based; conditions: 72 h
In short: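 CEM T-lymphoblastoid cells in log phase, seeded at 2.5×10^3 cells/well with 10-fold serial dilutions of drug. Incubated 3 days at 37 °C in humidified 5% CO2-air. MTT dye added overnight, then solubilization for 5 h and read at 570 nm. IC50 from the concentration-response curve by the median effect method.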

[1] = Chemical stability in Tris-HCl buffer assessed as hydrolysis half life at pH 8 in presence of porcine esterase; format: physicochemical; conditions: pig, isolated protein
In short: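 Prodrug at 1.4 mM final in pH 8.0 Tris-HCl with 5% DMSO and 20 μg/mL porcine esterase, incubated at 37 ± 0.5 °C. Aliquots quenched in ice-cold methanol/acetonitrile 1/1, filtered and analysed by HPLC. Enzyme activity checked with ethyl butyrate substrate.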

[2] = tested on: Human immunodeficiency virus 1; assay: Antiviral activity against HIV1 LAI infected in PBM cells; conditions: Human immunodeficiency virus 1, LAI, PBMC
PBMC = assay: Cytotoxicity against human PBM cells after 4 days by MTT assay; conditions: 96 h
Vero = assay: Cytotoxicity against african green monkey Vero cells after 2 days by MTT assay; conditions: Chlorocebus sabaeus, 48 h
[3] = Chemical stability in phosphate buffer assessed as hydrolysis half life at pH 2.0; format: physicochemical
In short: (§1)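 Prodrug, 1 mM in DMSO, diluted into 10 mM phosphate buffer at pH 2.0 or 7.4, ionic strength 0.1 set with NaCl, final 5% DMSO. Held at 37 ± 0.5 °C in screw-capped vials. Samples drawn over time, filtered and analysed by HPLC. Half-life from linear regression of a pseudo-first-order plot.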

[4] = Chemical stability in phosphate buffer assessed as hydrolysis half life at pH 7.4; format: physicochemical; in short: as §1

Compound | IC50 (CCRF-CEM) | t1/2 [1] | EC50 [2] | EC90 [2] | IC50 (PBMC) | IC50 (Vero) | t1/2 [3] | t1/2 [4]
CCCCCCCCCCCC(=O)OC[C@@H]1OC[C@H](n2cc(C)c(=O)[nH]c2=O)O1 | > 100 µM | 0.683 h | 0.4 µM | 3.2 µM | > 100 µM | > 100 µM | – | –
Cc1cn([C@H]2CO[C@@H](COC(=O)[C@@H](N)Cc3ccccc3)O2)c(=O)[nH]c1=O.Cl | > 100 µM | 0.243 h | 0.88 µM | 4.4 µM | > 100 µM | > 100 µM | 9.17 h | 17.83 h
CCCCCCCC(=O)OC[C@@H]1OC[C@H](n2cc(C)c(=O)[nH]c2=O)O1 | > 100 µM | 0.483 h | 0.6 µM | 4.3 µM | > 100 µM | > 100 µM | 30 h | 54.17 h
CCCCC(=O)OC[C@@H]1OC[C@H](n2cc(C)c(=O)[nH]c2=O)O1 | > 100 µM | 0.308 h | 0.4 µM | 2.5 µM | > 100 µM | 49 µM | 26.67 h | 53 h
CCCCCCCCCCCCCCCC(=O)OC[C@@H]1OC[C@H](n2cc(C)c(=O)[nH]c2=O)O1 | > 100 µM | 0.8 h | 23.5 µM | > 100 µM | > 100 µM | 92.2 µM | – | –
Cc1cn([C@H]2CO[C@@H](COC(=O)[C@H](N)Cc3ccccc3)O2)c(=O)[nH]c1=O.Cl | > 100 µM | 0.26 h | 1 µM | 5.2 µM | > 100 µM | > 100 µM | 7.17 h | 15.7 h
Cc1cn([C@H]2CO[C@@H](COC(=O)[C@@H]3CCCN3)O2)c(=O)[nH]c1=O.Cl | > 100 µM | 0.227 h | 1.4 µM | 7.3 µM | > 100 µM | > 100 µM | 3.83 h | 6.33 h
Cc1cn([C@H]2CO[C@@H](COC(=O)C3CCCCC3)O2)c(=O)[nH]c1=O | > 100 µM | 0.322 h | 1.3 µM | 3.9 µM | > 100 µM | > 100 µM | 30.83 h | 53.33 h
Cc1cn([C@H]2C[C@H](N=[N+]=[N-])[C@@H](CO)O2)c(=O)[nH]c1=O [ZIDOVUDINE] | – | – | – | 0.04 µM | > 100 µM | – | – | –
Cc1cn([C@H]2CO[C@@H](COC(=O)[C@H](N)C(C)C)O2)c(=O)[nH]c1=O.Cl | > 100 µM | 0.323 h | 0.98 µM | 6.5 µM | > 100 µM | > 100 µM | 12.2 h | 30 h
CC(=O)OC[C@@H]1OC[C@H](n2cc(C)c(=O)[nH]c2=O)O1 | 99.4 µM | 0.272 h | 2.9 µM | 12.3 µM | > 100 µM | > 100 µM | 26.33 h | 44.17 h
Cc1cn([C@H]2CO[C@@H](COC(=O)CN)O2)c(=O)[nH]c1=O.Cl | > 100 µM | 0.207 h | 2.5 µM | 8.4 µM | > 100 µM | > 100 µM | 8.67 h | 22 h
Cc1cn([C@H]2CO[C@@H](COC(=O)[C@@H](N)CC(C)C)O2)c(=O)[nH]c1=O.Cl | > 100 µM | 0.298 h | 3.3 µM | 12.4 µM | > 100 µM | > 100 µM | 14.5 h | 35.83 h
Cc1cn([C@H]2CO[C@@H](COCOC(=O)C(C)(C)C)O2)c(=O)[nH]c1=O | > 100 µM | 0.293 h | 1.4 µM | 9.7 µM | > 100 µM | > 100 µM | – | –
Cc1cn([C@H]2CO[C@@H](COC(=O)C(C)(C)C)O2)c(=O)[nH]c1=O | > 100 µM | 0.283 h | 1.3 µM | 14.5 µM | > 100 µM | 18.1 µM | 21.67 h | 46.33 h
Cc1cn([C@H]2CO[C@@H](COC(=O)[C@@H](N)Cc3c[nH]c4ccccc34)O2)c(=O)[nH]c1=O.Cl | > 100 µM | 0.297 h | 1.7 µM | 8 µM | > 100 µM | > 100 µM | 5.33 h | 7 h
Cc1cn([C@H]2CO[C@@H](COC(=O)C(C)(C)N)O2)c(=O)[nH]c1=O.Cl | > 100 µM | 0.223 h | 2.2 µM | 7.6 µM | > 100 µM | > 100 µM | 15.3 h | 31.17 h
Cc1cn([C@H]2CO[C@@H](COC(=O)[C@@H](N)CCC(=O)O)O2)c(=O)[nH]c1=O.Cl | > 100 µM | 0.223 h | 0.89 µM | 6.3 µM | > 100 µM | > 100 µM | 3.17 h | 4 h
Cc1cn([C@H]2CO[C@@H](COC(=O)C3CC3)O2)c(=O)[nH]c1=O | > 100 µM | 0.288 h | 4.7 µM | 15.1 µM | > 100 µM | > 100 µM | 20 h | 46.67 h
CC[C@H](C)[C@H](N)C(=O)OC[C@@H]1OC[C@H](n2cc(C)c(=O)[nH]c2=O)O1.Cl | > 100 µM | 0.292 h | 3 µM | 9.9 µM | > 100 µM | > 100 µM | 13.3 h | 34 h
Cc1cn([C@H]2CO[C@@H](COC(=O)[C@@H](N)C(C)C)O2)c(=O)[nH]c1=O.Cl | > 100 µM | 0.315 h | 0.56 µM | 4.9 µM | > 100 µM | > 100 µM | 16 h | 36.67 h
Cc1cn([C@H]2CO[C@@H](COC(=O)[C@H](C)N)O2)c(=O)[nH]c1=O.Cl | > 100 µM | 0.232 h | 0.98 µM | 8.3 µM | > 100 µM | > 100 µM | 14.5 h | 26.67 h
